NSD2 inh – inhibitors of human histone methyltransferase NSD2 | NSD2 peptide methylation, AlphaScreen, 120 min | AID 743445 | O96028 | inhibition, % at 12.5 µM | 310,000 compounds, 0.54% hits; in the data active = inhibition above about 50%
XiGFP reactiv – X-chromosome reactivation activator | XiGFP mouse fibroblasts, % GFP-positive cells imaging, 3 d; cells co-treated with 5-aza-dC sensitizer; scaled so ellipticine positive control = 100% | activation, % at 7.58 µM | 360,000 compounds, 0.055% hits;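 active = mean normalized replicate activation at least 10% and every replicate at or above 10%; inconclusive = only one of the two criteria met; inactive = mean below 10% and not all replicates reach 10%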;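 note: 0% = median of on-plate neutral control wells and 100% = ellipticine 6 µM median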
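System: 68-5-11 XiGFP fibroblast line; Timing: 3 days compound exposure; Compound dosing: one concentration, pinned; Benchmarks: positive control ellipticine, 6 µM final; Buffer or medium: DMEM containing 5-aza-dC.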
esBAF inh – inhibitors of esBAF chromatin remodeling in mouse ES cells; Bmi1-luciferase knock-in reporter, 24 h; 100% = twice the neutral-well signal; reporter increase, % at 12.5 µM; 350,000 compounds, 2% hits; in the data active = activation above about 40%; inconclusive = no clear call, values can overlap the other calls;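 note: 0% = median of the plate's neutral control wells and 100% = double that signal; a rise in the Bmi1 reporter signal indicates esBAF inhibition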
MITF TRPM1 HTS – increases MITF-driven TRPM1 promoter luciferase signal. SK-MEL-5 TRPM1-promoter luciferase, 24 h; % of positive control, neutral wells = 0. 300,000 compounds, 0.75% hits. activation, % at 12.5 µM;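 active = mean activation of at least 80% with every replicate also reaching 80%; inconclusive = mean reaches 80% but some replicate falls short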;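 note: 0% = neutral control wells and 100% = parthenolide positive control wells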
Casp6 inh – inhibitors of human caspase-6; inhibition, % at 12.5 µM; purified caspase-6, Z-VEID-R110 cleavage fluorescence; 350,000 compounds, 0.53% hits; AID 686996; P55212;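 active = mean inhibition across replicates at least about 35%, with every replicate also reaching that limit, limit read from the data; inconclusive = only one of the two criteria met; inactive = neither criterion met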;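 note: 0% = median of neutral control wells and 100% = no fluorescence left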
Target sequence (P55212 24-179 limits assumed): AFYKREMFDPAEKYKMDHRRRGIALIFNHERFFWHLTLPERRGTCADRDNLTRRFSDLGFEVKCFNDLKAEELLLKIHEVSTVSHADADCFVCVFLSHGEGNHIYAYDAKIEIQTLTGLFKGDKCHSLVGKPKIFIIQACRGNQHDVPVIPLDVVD
Target sequence (P55212 194-293 limits assumed): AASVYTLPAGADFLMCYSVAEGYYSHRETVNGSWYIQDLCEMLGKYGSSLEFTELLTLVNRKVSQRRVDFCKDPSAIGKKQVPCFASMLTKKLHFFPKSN
Wnt act – activates Wnt/beta-catenin signaling in a reporter cell assay. 300,000 compounds, 1.2% hits. activation, % at 9.35 µM. activator, plate reader; in the data active = activation above about 30%, passing the limit was not always enough; inconclusive = no clear call, values can overlap the other calls;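 note: 0% = neutral control wells and 100% = positive control wells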
* hit, by the source's call; u = inconclusive; x = no result given; ! = a repeat was not active. Shown are actives, neighbours in structure and some others; about 3% of the full set was active somewhere.

SMILES | NSD2 inh | XiGFP reactiv | esBAF inh | MITF TRPM1 HTS | Casp6 inh | Wnt act
COc1cccc(C(=O)Nc2ccc3c(c2)C(=O)N(C)C[C@H](OC)[C@H](C)CN(CCc2ccccc2)[C@H](C)CO3)c1 | x | 0 | 4 | x | x | x
O=C(Nc1ccc(Cl)c(Cl)c1)Nc1ccccn1 | -7 | 0 | 67* | 73 | -3 | 37*
C[C@H](CO)N1C[C@H](C)[C@H](CN(C)Cc2ccc(C(=O)O)cc2)Oc2ccc(NC(=O)Nc3ccccc3)cc2C1=O | x | 0 | -1 | x | 0 | x
C[C@@H]1CCCCO[C@@H](CN(C)C(=O)Nc2ccc3c(c2)OCO3)[C@H](C)CN([C@@H](C)CO)C(=O)c2cc(NC(=O)Nc3ccc(F)cc3)ccc2O1 | x | 0 | 1 | x | -1 | x
Nc1nc2ccccc2cc1-c1cccs1 | -9 | 0 | u | 90* | -3 | 20
CCC(=O)Nc1ccc2c(c1)C(=O)N(C)[C@H]1CC[C@@H](CC(=O)N3CCCCC3)O[C@H]1CO2 | x | 0 | 0 | x | x | x
COCC(=O)Nc1ccc2c(c1)OC[C@@H](C)N(C(=O)Cc1cccnc1)C[C@H](C)[C@H](OC)CN(C)C2=O | x | 0 | -3 | x | 3 | x
COc1ccc2c3c(n(C)c2c1)[C@H](CO)N(C(=O)Nc1ccc(F)cc1)CC31CN(S(=O)(=O)c2cccc(F)c2)C1 | x | 0 | x | x | x | x
CCN(CC)CCn1c2ccccc2c2nc3ccccc3nc21 | 14 | 0 | 78* | x | 0 | 3
O=C(CN1CCOCC1)N1CCCCN2[C@H](CO)[C@H](c3ccc(C#Cc4ccccc4)cc3)[C@@H]2C1 | x | 0 | x | x | 1 | x
COc1cccc(NC(=O)C(=O)NCc2ccncc2)c1 | -2 | 0 | 52* | u | x | 23
O=C1C2C=C(I)[C@H](C[C@@H]2OCCCCCCO)[C@@]12CO2 | x | x | x | x | 2 | x
Nc1c(N=Nc2ccccc2F)c(=O)[nH]n1-c1ccccc1 | 17 | x | 69* | 54 | x | 11
COc1ccc(Cc2c(C(C)(C)C)nc3ccc(Br)cn23)c(C)c1 | x | 0 | -1 | x | 2 | -1
COC(=O)c1ccc(COc2ccc(C)c(C)c2)o1 | 1 | 0 | 58* | u | 1 | 3
O=C(NC1CCC(O)CC1)c1ccc2c(c1)S(=O)(=O)N=C1CCCCCN12 (centres undefined) | 1 | 0 | 46* | 17 | 2 | -1
CCCNC(=O)N1CC2(CCN(Cc3cccc(OC)c3)CC2)c2c([nH]c3cc(OC)ccc23)[C@@H]1CO | x | 0 | x | x | x | x
COc1cccc2sc(N)nc12 | x | x | 1 | 7 | -7 | 8
CC(C)CCn1cnc2c(NCc3ccccc3)ncnc21 | -1 | x | 46* | 45 | x | x
COc1ccccc1N1CCN(/N=C/c2ccc(Cl)c([N+](=O)[O-])c2)CC1 | 4 | 0 | 44* | 27 | -2 | 9
COC(=O)c1c(CC[C@@H](CO)NC(=O)N[C@H](Cn2cc(Cc3ccccc3)nn2)C(C)C)oc(C(C)=O)c1C(=O)OC | x | x | x | x | 7 | x
CC1CCCCN1C(=O)c1cc(-c2ccc(Cl)c(Cl)c2)on1 (centres undefined) | -5 | x | u | 109* | x | x
CCN(CC)c1cc(C)c(C#N)c2nc3ccccc3n12 | -2 | 0 | -5 | -3 | 3 | 36*
COc1ccc2c(=O)c(-c3ccc4c(c3)OCO4)coc2c1 | x | 0 | -41 | -5 | x | 40*
COc1cccc(NC(=O)Nc2ccc(C(C)(C)C)cc2)c1 | -2 | 0 | 57* | 61 | 9 | 10
SMILES | NSD2 inh | XiGFP reactiv | esBAF inh | MITF TRPM1 HTS | Casp6 inh | Wnt act
Cc1cccc(C(=O)Nc2sc3c(c2C(=O)O)CCCC3)c1 | -1 | 0 | 72* | -7 | 7 | 9
O=C(Nc1sc2c(c1C(=O)O)CCC2)C(=O)N1CCOCC1 | 14 | 0 | 2 | 7 | 37* | 1
CCc1ccc(C(=O)CCC2CCCCC2=O)cc1 (centres undefined) | -5 | x | 34 | 89* | x | x
COC(=O)C(Cc1c[nH]c2ccccc12)NC(=O)c1cncc(Br)c1 (centres undefined) | -1 | 0 | -1 | -22 | x | 1
O=C(Nc1nc2ccccc2s1)c1ccc([N+](=O)[O-])o1 | 11 | 0 | x | -44 | 1 | 20
Cc1ccccc1OCC(=O)Nc1ccc2c(c1)OCCO2 | -1 | x | x | 125* | -1 | 38*
CCN1CCc2c(sc(NC(=O)Nc3ccc(Cl)c(Cl)c3)c2C(N)=O)C1 | -7 | 105* | 8 | -1 | -2 | 0
CC(C)(C)NC(=O)COc1ccc(-c2ccccc2)cc1 | -2 | x | 57* | 65 | x | x
Cc1cc(Br)ccc1OCC(=O)NC1CCCC1 | -4 | 0 | 52* | 12 | 2 | 1
Cc1ccc(S(=O)(=O)N(C)C[C@H]2Oc3ccc(NC(=O)CCN4CCOCC4)cc3C(=O)N([C@H](C)CO)C[C@@H]2C)cc1 | x | 0 | -1 | x | 0 | x
Oc1ccc(Cl)cc1C=Nc1ccccc1Br | -1 | 0 | x | 4 | x | -1
Cc1ccc2[nH]c3c(c2c1)CCCC3=O | -1 | x | 10 | -48 | x | x
O=C(COc1ccc(Cl)cc1Cl)c1ccc[nH]1 | -2 | x | u | 72 | 0 | 33*
CC(=O)Nc1ccc2c(c1)C(=O)N(C)[C@@H]1CC[C@H](CC(=O)NCC3CC3)O[C@H]1CO2 | x | 0 | -3 | x | 1 | x
C[C@@H]1CCCCO[C@H](CN(C)C(=O)Nc2ccc3c(c2)OCO3)[C@H](C)CN([C@H](C)CO)C(=O)c2cc(NC(=O)CCCN(C)C)ccc2O1 | x | 0 | 4 | x | 7 | x
COc1ccc(OC)c(C=NN=Cc2cc(OC)ccc2OC)c1 | -4 | 0 | -6 | x | -2 | 0
CNC(=O)CSc1nc(SC)ns1 | -8 | 0 | x | -9 | -1 | 10
C[C@@H]1CN([C@@H](C)CO)C(=O)c2cc(C#CCc3ccccc3)cnc2O[C@@H]1CN(C)Cc1cccnc1 | x | -1 | -6 | x | 0 | x
C[C@H](CO)N1C[C@H](C)[C@H](CN(C)S(=O)(=O)c2ccccc2)OCCCC[C@H](C)Oc2ccc(NC(=O)NC3CCCCC3)cc2C1=O | x | 0 | 1 | x | -5 | x
O=C(Nc1cccc2nsnc12)c1cccs1 | -1 | x | 47*! | 62 | 2 | 9
O=C(NCc1ccc(F)cc1)[C@@H]1[C@@H](CO)[C@@H]2Cn3c(cccc3=O)[C@@H]2N1C(=O)C1CC1 | x | 0 | 2 | x | 1 | x
O=C(NC12CC3CC(CC(C3)C1)C2)c1cccc([N+](=O)[O-])c1 | -1 | 0 | -5 | -8 | 0 | -1
Cc1ccc(-n2nnc(-c3cnc4ccccc4c3)n2)cc1 | x | 0 | -37 | -6 | 2 | 23
COc1ccc(CN(C)C[C@@H]2Oc3c(NC(=O)C4CCOCC4)cccc3C(=O)N([C@@H](C)CO)C[C@H]2C)cc1 | x | 0 | -3 | x | 2 | x

Compound activity as filed in PubChem BioAssay.
